The text below walks through data of ChEMBL document CHEMBL4513216, “Probing the Open Global Health Chemical Diversity Library for Multistage-Active Starting Points for Next-Generation Antimalarials” (ACS Infect Dis, 2020).

The nature of this data set: Toxicity liver stage against HepG2, at 10uM. It counts as cell-based. Details: test concentration 10 uM, cell line HepG2-A16-CD81EGFP. As to conditions: human, HepG2-A16-CD81EGFP cells; read-out: INHIBITION
The procedure, abridged:
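Uninfected HepG2-A16-CD81EGFP cells, 3 × 10^3 per well, 1536-well, plated on prespotted compound at 10 μM final, parasite-free screening media added to match infected plates; puromycin 10 μM positive, DMSO 0.5% negative; run in parallel with 48 h PbLuc assay at 37 °C, 5% CO2; viability by CellTiter-Glo luminescence, normalized to controls.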
`c1cnnc(N[C@@H]2CC[C@@H]3CN(Cc4ccc5[nH]ccc5c4)C[C@@H]32)c1`: the cytotoxicity at 10 µM was -7.81%.

As for `CC(C)n1ccnc1C1CCN(C(=O)N2CCCC2)CC1`, the cytotoxicity at 10 µM amounted to 0.386%.

Take `COC(CNC(=O)C1CCCC1)c1ccc(C)s1` (centres undefined): the cytotoxicity at 10 µM came to 4.45%.

Turning to `CC(C)NC(=O)N[C@H]1C[C@@H](Cc2cc(CN3CCOCC3)on2)C1(C)C`, the cytotoxicity at 10 µM is -5.5%.

Take `CC(=O)c1cc(Br)cc(F)c1OCC(=O)NC(C)C`: the cytotoxicity at 10 µM was -9.46%.

For `CCOc1ccnc(N2CCN(C(=O)c3cccnc3O)CC2)n1`, the cytotoxicity at 10 µM is -6.51%.

Turning to `CC(Cn1cccn1)C(=O)N1CCC(NS(C)(=O)=O)CC1` (centres undefined), the cytotoxicity at 10 µM is -8.34%.

For `Cc1cc(C)c(CNC(=O)N2CCN(c3nccs3)CC2)c(=O)[nH]1`, the cytotoxicity at 10 µM was -20.9%.

On to `CS(=O)(=O)N1CCC(Nc2ccc(C#N)c(C(F)(F)F)c2)CC1`, for which the cytotoxicity at 10 µM came to 6.85%.

Regarding `COc1ccccc1CNc1ncc(-c2cc(C)no2)c(C(C)C)n1`, the cytotoxicity at 10 µM was determined as 8.49%.

Consider `Cc1oc(C)c(C(=O)NCc2cccnc2N(C)C)c1C`, for which the cytotoxicity at 10 µM is -0.292%.

`O=C(CN1CCCC1CCCO)NCc1ccccn1` (centres undefined): the cytotoxicity at 10 µM was -5.6%.

For `CO[C@@H]1CCN(Cc2c(C)noc2C)[C@@H]2CN(Cc3cccnc3)C[C@@H]21`, the cytotoxicity at 10 µM came out at 11.9%.

As for `c1cn(Cc2ccc(N3CCCN(C4CCCC4)CC3)nc2)cn1`, the cytotoxicity at 10 µM amounted to 12%.

Regarding `COCCN(C)CCN1CC2(CCN(C(=O)C3CCOC3)CC2)OC1=O` (centres undefined), the cytotoxicity at 10 µM was -21.8%.

`O=C(O)c1csc(NCCc2ccccc2)n1`: the cytotoxicity at 10 µM is 0.501%.

On to `COc1nn(C)cc1C(=O)NCC(=O)NCc1ccccn1`, for which the cytotoxicity at 10 µM was -3.56%.

As to `COc1cc2c(cc1-c1nc3c(cnn3C)[nH]1)OCO2`, the cytotoxicity at 10 µM was -8.9%.

As to `O=C(Cc1ccon1)NC1CC2(CCC2)Oc2ccccc21` (centres undefined), the cytotoxicity at 10 µM is -6.71%.

In the case of `COCCN1CC(c2cc(O)nc(NC(C)C)n2)CC1=O` (centres undefined), the cytotoxicity at 10 µM is -39.7%.

Turning to `COc1ccc(C2CC(=O)c3c(O)cc(O)cc3O2)cc1O` (centres undefined), the cytotoxicity at 10 µM was -2.66%.

For `COc1cc2c(cc1CNC(=O)C(C)n1ccnc1C(C)C)CCC2` (centres undefined), the cytotoxicity at 10 µM was determined as 0.719%.

Turning to `O=C1CC(N(C(=O)c2ccc(F)c(C(F)(F)F)c2)C2CC2)C(=O)N1` (centres undefined), the cytotoxicity at 10 µM was -10.5%.

`CCc1cc(NC2CCS(=O)(=O)C2)nc(N2CCCCC2)n1` (centres undefined): the cytotoxicity at 10 µM is -3.15%.

Take `COCCN1CCC(CNC(=O)Nc2ccc(SC(F)(F)F)cc2)C1` (centres undefined): the cytotoxicity at 10 µM was -11.6%.

Take `COc1ccc(Oc2nccc3occc23)cc1CN1CCCC1`: the cytotoxicity at 10 µM is -24.6%.

In the case of `CCO[C@@H]1CO[C@@]2(CCCN(C(=O)COc3ccccc3OC)C2)C1`, the cytotoxicity at 10 µM was found to be 3.51%.

Turning to `Cc1csc2c(=O)n3c(nc12)CCN(C(=O)c1ccnn1C)CC3`, the cytotoxicity at 10 µM is -9.35%.

`COc1ccc(-c2nc(CN3CCOCS3(=O)=O)c(C)o2)cc1`: the cytotoxicity at 10 µM was -0.0714%.

For the compound `CC(C)C[C@@H](CO)n1cc(-c2cnc(-c3ccco3)nc2)nn1`, the cytotoxicity at 10 µM is -0.662%.

For `CCc1nccn1C1CCCN(C(=O)c2ccc3nnc(C)n3c2)C1` (centres undefined), the cytotoxicity at 10 µM was -8.95%.

As to `NS(=O)(=O)CCNC(=O)c1cc2ccccc2nc1N1CCCC1`, the cytotoxicity at 10 µM was -10.7%.

As for `O=C(CC1CC1)N1CCC(O)(CN2CCN(c3ccccc3)CC2)C1` (centres undefined), the cytotoxicity at 10 µM is -11.2%.

Regarding `CCNC(=O)NC(=O)CN(CC(C)O)c1ccccc1` (centres undefined), the cytotoxicity at 10 µM was found to be 1.32%.

Turning to `CCc1nc(CCNC(=O)Nc2ccc(C(=O)NC)cc2)cs1`, the cytotoxicity at 10 µM was 7.51%.

As to `CCC(C)N(Cc1cccnc1)C(=O)c1ccc(NS(=O)(=O)CC)cc1` (centres undefined), the cytotoxicity at 10 µM was determined as 7.1%.

Take `NC(=O)N1CCC2(CC1)CN(Cc1cccnc1)C(=O)CO2`: the cytotoxicity at 10 µM was determined as 3.63%.

Regarding `CC(C)(C)C(=O)NCCNCc1ccc(Cl)c2cccnc12`, the cytotoxicity at 10 µM is -11.4%.

For `COc1nccnc1N1CCN(Cc2cccc(F)c2)C(=O)C1`, the cytotoxicity at 10 µM was determined as 3.77%.
